Source: ChEMBL document CHEMBL1137254, “Structurally simple, potent, Plasmodium selective farnesyltransferase inhibitors that arrest the growth of malaria parasites” (J Med Chem, 2006)

Target: T1, Protein farnesyltransferase (PFT) (Plasmodium falciparum) (UniProt Q5EI73+Q5EI74)
Assay: Inhibition of Plasmodium falciparum PFT at 50 nM
Details: not given

Row | Structure (SMILES) | inhibition
1 | Cn1cnc(S(=O)(=O)N(CCN(Cc2cncn2C)c2ccc(C#N)cc2)Cc2ccccc2)c1 | 98%
2 | Cn1cnc(S(=O)(=O)N(CCN(Cc2cncn2C)c2ccc(C#N)cc2)CCn2cccc2)c1 | 56%
3 | Cn1cnc(S(=O)(=O)N(CCN(Cc2cncn2C)c2ccc(C#N)cc2)CC2CCN(c3ncccn3)CC2)c1 | 96%
4 | Cn1cnc(S(=O)(=O)N(CCN(Cc2cncn2C)c2ccc(C#N)cc2)CC2CCNCC2)c1 | 5%
5 | Cn1cnc(S(=O)(=O)N(CCN(Cc2cncn2C)c2ccc(C#N)cc2)Cc2ccc(C#N)cc2)c1 | 48%
6 | C=CCN(CCN(Cc1cncn1C)c1ccc(C#N)cc1)S(=O)(=O)c1cn(C)cn1 | 42%
7 | Cc1ccccc1CN(CCN(Cc1cncn1C)c1ccc(-c2ccccc2)cc1)S(=O)(=O)c1cn(C)cn1 | 85%
8 | CC(C)C(=O)N(CCN(Cc1cncn1C)c1ccc(C#N)cc1)Cc1ccccc1 | 61%

Other lines, results leading:

Row | inhibition | Structure (SMILES)
9 | 80% | C=C(Br)CN(CCN(Cc1cncn1C)c1ccc(C#N)cc1)S(=O)(=O)c1cn(C)cn1
10 | 89% | Cn1cnc(S(=O)(=O)N(CCN(Cc2cncn2C)c2ccc(C#N)cc2)Cc2cccc(C#N)c2)c1
11 | 32% | Cn1cnc(S(=O)(=O)N(CCN(Cc2c[nH]cn2)c2ccccc2)Cc2ccccc2)c1
12 | 92% | CC(C)C(=O)N1CCC(CN(CCN(Cc2cncn2C)c2ccc(C#N)cc2)S(=O)(=O)c2cn(C)cn2)CC1
13 | 5% | O=S(=O)(c1cccs1)N(CCN(Cc1c[nH]cn1)c1ccccc1)Cc1ccccc1
14 | 93% | Cn1cnc(S(=O)(=O)N(CCN(Cc2cncn2C)c2ccc(C#N)cc2)Cc2cccc(-c3ccccc3)c2)c1
15 | 6% | Cn1cnc(S(=O)(=O)N(CCN(Cc2cncn2C)c2ccc(C#N)cc2)CC(=O)NC(C)(C)C)c1
16 | 54% | Cc1ccc(CN(CCN(Cc2cncn2C)c2ccc(C#N)cc2)S(=O)(=O)c2cn(C)cn2)cc1
17 | 0% | O=S(=O)(c1ccc2ccccc2c1)N(CCN(Cc1c[nH]cn1)c1ccccc1)Cc1ccccc1
18 | 94% | Cc1cccc(CN(CCN(Cc2cncn2C)c2ccc(C#N)cc2)S(=O)(=O)c2cn(C)cn2)c1
19 | 84% | Cn1cnc(S(=O)(=O)N(CCN(Cc2cncn2C)c2ccc(C#N)cc2)CC2CCOCC2)c1
20 | 56% | CC(=O)N(CCN(Cc1cncn1C)c1ccc(C#N)cc1)Cc1ccccc1

Tested on: not listed separately
Assay: Half life in mouse at 50 mg/kg, po
Type: ADME, organism-based
Set-up: dose 50 mg/kg, route oral
Details: in vivo, read-out: beta t1/2
Summary of the method: (§1)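 Oral gavage at 50 mg/kg in 90% saline, 3% ethanol, 7% Tween; inhibitor concentration in plasma followed over 5 h. Values are averages of three animals per species (mice or rats). Reported parameters are AUC, Cmax, Tmax and elimination t1/2.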

Row | Structure (SMILES) | half-life
21 | Cn1cnc(S(=O)(=O)N(CCN(Cc2cncn2C)c2ccc(C#N)cc2)Cc2ccccc2)c1 | 1.6 h

Tested on: not listed separately
Assay: AUC in mouse at 50 mg/kg, po
Type: ADME, organism-based
Set-up: dose 50 mg/kg, route oral
Details: plasma
Summary of the method: as §1

Row | Structure (SMILES) | AUC
22 | Cn1cnc(S(=O)(=O)N(CCN(Cc2cncn2C)c2ccc(C#N)cc2)Cc2ccccc2)c1 | 1.87 µM·h

Target: T1, Protein farnesyltransferase (PFT) (Plasmodium falciparum)
Assay: Selectivity for inhibition of Plasmodium falciparum PFT over rat PFT
Type: protein-complex assay
Details: not given

Row | Structure (SMILES) | Selectivity ratio
23 | Cn1cnc(S(=O)(=O)N(CCN(Cc2cncn2C)c2ccc(Br)cc2)Cc2ccccn2)c1 | 44
24 | Cn1cnc(S(=O)(=O)N(CCN(Cc2cncn2C)c2ccc(C#N)cc2)Cc2ccc(C#N)cc2)c1 | 3.7

Target: T1, Protein farnesyltransferase (PFT) (Plasmodium falciparum)
Assay: Inhibition of Plasmodium falciparum PFT at 5 nM
Details: not given

Row | Structure (SMILES) | inhibition
25 | Cn1cnc(S(=O)(=O)N(CCN(Cc2cncn2C)c2ccc(C#N)cc2)Cc2ccccc2)c1 | 86%
26 | Cn1cnc(S(=O)(=O)N(CCN(Cc2cncn2C)c2ccc(C#N)cc2)CCn2cccc2)c1 | 11%
27 | Cn1cnc(S(=O)(=O)N(CCN(Cc2cncn2C)c2ccc(C#N)cc2)CC2CCN(c3ncccn3)CC2)c1 | 74%
28 | Cn1cnc(S(=O)(=O)N(CCN(Cc2cncn2C)c2ccc(C#N)cc2)CC2CCNCC2)c1 | 5%
29 | Cn1cnc(S(=O)(=O)N(CCN(Cc2cncn2C)c2ccc(C#N)cc2)Cc2ccc(C#N)cc2)c1 | 24%
30 | C=CCN(CCN(Cc1cncn1C)c1ccc(C#N)cc1)S(=O)(=O)c1cn(C)cn1 | 1%
31 | Cc1ccccc1CN(CCN(Cc1cncn1C)c1ccc(-c2ccccc2)cc1)S(=O)(=O)c1cn(C)cn1 | 49%
32 | CC(C)C(=O)N(CCN(Cc1cncn1C)c1ccc(C#N)cc1)Cc1ccccc1 | 0%

Second part, the molecule after the results:

Row | inhibition | Structure (SMILES)
33 | 25% | C=C(Br)CN(CCN(Cc1cncn1C)c1ccc(C#N)cc1)S(=O)(=O)c1cn(C)cn1
34 | 45% | Cn1cnc(S(=O)(=O)N(CCN(Cc2cncn2C)c2ccc(C#N)cc2)Cc2cccc(C#N)c2)c1
35 | 57% | CC(C)C(=O)N1CCC(CN(CCN(Cc2cncn2C)c2ccc(C#N)cc2)S(=O)(=O)c2cn(C)cn2)CC1
36 | 56% | Cn1cnc(S(=O)(=O)N(CCN(Cc2cncn2C)c2ccc(C#N)cc2)Cc2cccc(-c3ccccc3)c2)c1
37 | 4% | Cn1cnc(S(=O)(=O)N(CCN(Cc2cncn2C)c2ccc(C#N)cc2)CC(=O)NC(C)(C)C)c1
38 | 45% | Cc1ccc(CN(CCN(Cc2cncn2C)c2ccc(C#N)cc2)S(=O)(=O)c2cn(C)cn2)cc1
39 | 61% | Cc1cccc(CN(CCN(Cc2cncn2C)c2ccc(C#N)cc2)S(=O)(=O)c2cn(C)cn2)c1
40 | 28% | Cn1cnc(S(=O)(=O)N(CCN(Cc2cncn2C)c2ccc(C#N)cc2)CC2CCOCC2)c1
41 | 0% | CC(=O)N(CCN(Cc1cncn1C)c1ccc(C#N)cc1)Cc1ccccc1

Tested on: Plasmodium falciparum
Assay: Inhibition of Plasmodium falciparum K1 growth as reduced [3H]hypoxanthine incorporation
Type: functional
Details: K1, 72 h, read-out: ED50 (the source's name)
Summary of the method: (§2)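 Inhibitor in DMSO was added to P. falciparum culture (0.5% parasitemia, 0.5% hematocrit) in RPMI-1640 with 20% human A+ plasma. Cultures were held 48 h at 37 °C under 5% CO2/5% O2/90% N2, then pulsed with [8-3H]hypoxanthine (0.3 μCi) for 24 h more. Cells were harvested and counted by β-scintillation. Background from uninfected RBCs was subtracted, with DMSO set as 100%. ED50 was obtained by linear regression.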

Row | Structure (SMILES) | EC50
42 | Cn1cnc(S(=O)(=O)N(CCN(Cc2cncn2C)c2ccc(C#N)cc2)Cc2ccccc2)c1 | 367 nM
43 | Cn1cnc(S(=O)(=O)N(CCN(Cc2cncn2C)c2ccc(C#N)cc2)Cc2cccc(C#N)c2)c1 | 1800 nM
44 | Cc1cccc(CN(CCN(Cc2cncn2C)c2ccc(C#N)cc2)S(=O)(=O)c2cn(C)cn2)c1 | 1000 nM
45 | Cc1ccccc1CN(CCN(Cc1cncn1C)c1ccc(-c2ccccc2)cc1)S(=O)(=O)c1cn(C)cn1 | 2600 nM

Tested on: not listed separately
Assay: Tmax in mouse at 50 mg/kg, po
Type: ADME, organism-based
Set-up: dose 50 mg/kg, route oral
Details: in vivo
Summary of the method: as §1

Row | Structure (SMILES) | Tmax
46 | Cn1cnc(S(=O)(=O)N(CCN(Cc2cncn2C)c2ccc(C#N)cc2)Cc2ccccc2)c1 | 0.5 h

Tested on: not listed separately
Assay: Cmax in mouse at 50 mg/kg, po
Type: ADME, organism-based
Set-up: dose 50 mg/kg, route oral
Details: in vivo
Summary of the method: as §1

Row | Structure (SMILES) | Cmax
47 | Cn1cnc(S(=O)(=O)N(CCN(Cc2cncn2C)c2ccc(C#N)cc2)Cc2ccccc2)c1 | 740 nM

Target: T2, Protein farnesyltransferase (PFT) (Plasmodium falciparum, UniProt Q5EI73+Q5EI74)
T2 sequence (Q5EI73 whole entry): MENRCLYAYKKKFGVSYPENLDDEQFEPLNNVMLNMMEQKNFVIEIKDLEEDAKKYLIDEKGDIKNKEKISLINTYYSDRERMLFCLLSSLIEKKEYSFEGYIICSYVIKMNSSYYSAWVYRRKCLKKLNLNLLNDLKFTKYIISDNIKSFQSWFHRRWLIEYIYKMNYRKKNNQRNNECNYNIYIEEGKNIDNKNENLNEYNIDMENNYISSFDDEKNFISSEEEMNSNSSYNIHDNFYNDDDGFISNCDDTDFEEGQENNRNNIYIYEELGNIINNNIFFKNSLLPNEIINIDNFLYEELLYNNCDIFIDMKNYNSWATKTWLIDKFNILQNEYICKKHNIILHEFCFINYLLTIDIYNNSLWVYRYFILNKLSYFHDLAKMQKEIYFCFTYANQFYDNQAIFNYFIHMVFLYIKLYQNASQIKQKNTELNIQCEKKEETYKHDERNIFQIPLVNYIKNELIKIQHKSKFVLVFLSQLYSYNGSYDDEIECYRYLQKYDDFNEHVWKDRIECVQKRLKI
T2 sequence (Q5EI74 whole entry): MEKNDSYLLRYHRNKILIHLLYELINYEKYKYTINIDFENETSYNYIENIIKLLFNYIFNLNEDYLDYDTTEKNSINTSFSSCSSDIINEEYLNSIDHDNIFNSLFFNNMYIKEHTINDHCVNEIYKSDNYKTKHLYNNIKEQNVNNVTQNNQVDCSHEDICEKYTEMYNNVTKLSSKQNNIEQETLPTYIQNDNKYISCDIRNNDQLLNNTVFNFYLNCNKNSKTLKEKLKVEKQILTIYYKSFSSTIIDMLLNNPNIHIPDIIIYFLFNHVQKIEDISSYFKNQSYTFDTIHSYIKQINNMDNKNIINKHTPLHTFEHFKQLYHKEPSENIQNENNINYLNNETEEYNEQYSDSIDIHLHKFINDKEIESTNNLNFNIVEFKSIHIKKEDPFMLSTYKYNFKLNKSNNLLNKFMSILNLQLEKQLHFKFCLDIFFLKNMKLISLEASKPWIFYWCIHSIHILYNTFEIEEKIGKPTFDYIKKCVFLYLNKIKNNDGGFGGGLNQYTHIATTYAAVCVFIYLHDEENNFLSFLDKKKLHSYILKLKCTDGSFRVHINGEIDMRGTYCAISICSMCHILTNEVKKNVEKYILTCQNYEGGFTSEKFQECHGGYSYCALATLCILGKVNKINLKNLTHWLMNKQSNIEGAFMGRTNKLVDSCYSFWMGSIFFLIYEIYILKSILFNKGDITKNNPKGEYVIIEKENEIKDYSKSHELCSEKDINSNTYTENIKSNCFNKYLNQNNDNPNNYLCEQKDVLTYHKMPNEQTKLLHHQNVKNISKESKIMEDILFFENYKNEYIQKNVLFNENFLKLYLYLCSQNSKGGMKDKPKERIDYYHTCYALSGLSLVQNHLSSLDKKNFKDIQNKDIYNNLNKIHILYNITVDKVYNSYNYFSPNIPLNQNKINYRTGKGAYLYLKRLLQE
Assay: Inhibition of Plasmodium falciparum PFT
Type: protein-complex assay
Details: not given

Row | Structure (SMILES) | IC50
48 | Cn1cnc(S(=O)(=O)N(CCN(Cc2cncn2C)c2ccc(Br)cc2)Cc2ccccn2)c1 | 1.9 nM
49 | Cn1cnc(S(=O)(=O)N(CCN(Cc2cncn2C)c2ccc(C#N)cc2)CC(=O)NC(C)(C)C)c1 | > 1000 nM
50 | Cn1cnc(S(=O)(=O)N(CCN(Cc2cncn2C)c2ccc(C#N)cc2)Cc2ccc(C#N)cc2)c1 | 95 nM
51 | Cc1ccccc1CN(CCN(Cc1cncn1C)c1ccc(-c2ccccc2)cc1)S(=O)(=O)c1cn(C)cn1 | 8 nM

Tested on: Plasmodium falciparum
Assay: Inhibition of Plasmodium falciparum 3D7 growth as reduced [3H]hypoxanthine incorporation
Type: functional
Details: 3D7, 72 h, read-out: ED50 (the source's name)
Summary of the method: as §2

Row | Structure (SMILES) | EC50
52 | Cn1cnc(S(=O)(=O)N(CCN(Cc2cncn2C)c2ccc(C#N)cc2)Cc2cccc(C#N)c2)c1 | 350 nM
53 | Cc1cccc(CN(CCN(Cc2cncn2C)c2ccc(C#N)cc2)S(=O)(=O)c2cn(C)cn2)c1 | 300 nM
